Series [1] can be described thus: folding enthalpy; higher = less favourable; fluorescence melt of hairpins on a sequencing array, two-state fit. As to conditions: sodium 0.088 M. Summed up:
(§1)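 Melting temperature and folding enthalpy were obtained by bootstrapped two-state fitting. Fits used Cy3 fluorescence of library hairpins with annealed Cy3 and quencher oligos on a sequenced MiSeq flow cell, imaged in 50 mM Na-HEPES pH 8.0, 25 mM NaCl in 2.5 °C steps up to 60 °C and normalised to pre-quench Cy3 and control constructs. Four replicates were combined by inverse-variance weighting, and fitted temperatures were raised by 9.35 °C to match UV melts.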

Series [2] is described as follows: melting temperature; fluorescence melt of hairpins on a sequencing array, two-state fit, raised by 9.35 °C to match UV melts. To be noted: sodium 0.088 M. Summed up: as §1

Take GTGCTTCGAAAGAATCAC (((.(((....))).))): the folding enthalpy in series [1] is -35.5 kcal/mol. The Tm in series [2] was 41.6 °C.

In the case of GTGCTTGGAAACAAGCAC (((((((....))))))), the folding enthalpy in series [1] was -38.7 kcal/mol. In addition, in series [2], the Tm was determined as 68.1 °C.

Regarding GTGCTTGGAAACAAGCGC (.(((((....))))).), the folding enthalpy in series [1] was -32.2 kcal/mol. Besides, the Tm in series [2] came out at 61.3 °C.

GTGGAACGAAAGTTACAC (((.(((....))).))): in series [1], the folding enthalpy is -40.4 kcal/mol. In series [2], the Tm turned out to be 57 °C.

For the sequence GTGGAACGAAAGTTTCAC (((.(((....))).))), in series [1], the folding enthalpy is -42.7 kcal/mol. For the same sequence, the Tm in series [2] was determined as 53.2 °C.

Regarding GTGGACGAAAGTCAGCAC ((((((....)))..))), in series [1], the folding enthalpy is -16.1 kcal/mol. Besides, in series [2], the Tm worked out at 40.3 °C.

On to GTGGACGAAAGTCATCAC ((((((....)))..))), for which the folding enthalpy in series [1] was -13.1 kcal/mol. Further, the Tm in series [2] turned out to be 36.3 °C.

Regarding GTGGACGAAAGTCCTCAC ((((((....)))..))), in series [1], the folding enthalpy was -9.72 kcal/mol. The Tm in series [2] was determined as 38 °C.

As to GTGGACGAAAGTCTCAC ((((((....))).))), the folding enthalpy in series [1] is -20.1 kcal/mol. For the same sequence, the Tm in series [2] amounted to 46.6 °C.

Regarding GTGGACGCGAAAGCGCAC (((..(((....)))))), in series [1], the folding enthalpy is -15.4 kcal/mol. The Tm in series [2] was 47.8 °C.

GTGGACGGAAACATCCAC (((((.(....).))))): the folding enthalpy in series [1] was -31.8 kcal/mol. For the same sequence, in series [2], the Tm amounted to 43.6 °C.

GTGGAGACGAAAGTCCAC (((..(((....)))))): the folding enthalpy in series [1] was -22.8 kcal/mol. Moreover, the Tm in series [2] stood at 47.6 °C.

For GTGGAGCGAAAGCTCAC (((.(((....)))))), the folding enthalpy in series [1] is -12.1 kcal/mol. In addition, in series [2], the Tm came out at 52.1 °C.

On to GTGGAGGGAAACCCCCAC ((((.((....)).)))), for which the folding enthalpy in series [1] was -30.6 kcal/mol. Besides, the Tm in series [2] came to 48.8 °C.

Take GTGGAGGGAAACCTCCAC (((((((....))))))): in series [1], the folding enthalpy is -40.9 kcal/mol. Further, the Tm in series [2] came out at 66.5 °C.

Turning to GTGGAGGGAAACCTTCAC (((.(((....))).))), the folding enthalpy in series [1] is -31.9 kcal/mol. Besides, the Tm in series [2] was 47.3 °C.

GTGGATCGAAAGATACAC (((.(((....))).))): in series [1], the folding enthalpy was -44.2 kcal/mol. Further, in series [2], the Tm stood at 55.9 °C.

With GTGGATCGAAAGATCAC (((.(((....)))))), the folding enthalpy in series [1] was -13.3 kcal/mol. The Tm in series [2] came out at 48.8 °C.

As for GTGGATGGAAACATCCGC (.(((((....))))).), the folding enthalpy in series [1] is -28 kcal/mol. For the same sequence, the Tm in series [2] was found to be 56.1 °C.

For the sequence GTGGATGGAAACATTCAC (((.(((....))).))), the folding enthalpy in series [1] is -45.5 kcal/mol. Moreover, the Tm in series [2] was determined as 46.6 °C.

GTGGATGGAAACATTCGC (.(.(((....))).).): the folding enthalpy in series [1] is -28.4 kcal/mol. The Tm in series [2] came to 34.9 °C.

In the case of GTGGATGGAAACGTCCAC (((((.(....).))))), the folding enthalpy in series [1] was -47.6 kcal/mol. For the same sequence, the Tm in series [2] is 53 °C.

As for GTGGATTCGAAAGAACAC (((..(((....)))))), the folding enthalpy in series [1] is -17.4 kcal/mol. The Tm in series [2] stood at 32 °C.

Regarding GTGGCAGCGAAAGCTCAC (((..(((....)))))), the folding enthalpy in series [1] is -12.4 kcal/mol. The Tm in series [2] turned out to be 43.7 °C.

In the case of GTGGCCGAAAGGCACAC ((((((....))).))), the folding enthalpy in series [1] was -15.1 kcal/mol. The Tm in series [2] turned out to be 63.1 °C.

Consider GTGGCCGAAAGGCGCCAC ((((((....)))..))), for which the folding enthalpy in series [1] was -13.7 kcal/mol. In series [2], the Tm came to 49 °C.

Take GTGGCCGAAAGGCTTCAC ((((((....)))..))): the folding enthalpy in series [1] was -12.4 kcal/mol. The Tm in series [2] stood at 33.6 °C.

GTGGCCGCGAAAGCGCAC (((..(((....)))))): the folding enthalpy in series [1] was -9.11 kcal/mol. Also, in series [2], the Tm amounted to 48.4 °C.

With GTGGCCGGAAACGACCAC ((((.((....)).)))), the folding enthalpy in series [1] is -40.3 kcal/mol. In addition, in series [2], the Tm stood at 56.5 °C.

Regarding GTGGCGGCGAAAGCCCAC (((..(((....)))))), in series [1], the folding enthalpy was -15 kcal/mol. Also, in series [2], the Tm was 54 °C.

GTGGCGGGAAACCACCAC ((((.((....)).)))): the folding enthalpy in series [1] is -35.4 kcal/mol. Besides, the Tm in series [2] worked out at 51.5 °C.

Regarding GTGGCGGGAAACCGCTGC (..((((....))))..), the folding enthalpy in series [1] is -15.4 kcal/mol. Further, the Tm in series [2] came to 47.9 °C.

With GTGGCGGGAAACTGCCAC (((((.(....).))))), in series [1], the folding enthalpy is -54.1 kcal/mol. For the same sequence, in series [2], the Tm was 60.7 °C.

GTGGCGGGAAACTGCCGC (.(((.(....).))).): the folding enthalpy in series [1] was -22.2 kcal/mol. In addition, in series [2], the Tm is 53.5 °C.

With GTGGCTCGAAAGAGACAC (((.(((....))).))), the folding enthalpy in series [1] is -40.1 kcal/mol. In addition, the Tm in series [2] is 68.9 °C.

GTGGCTCGAAAGAGCAC (((.(((....)))))): the folding enthalpy in series [1] was -11.8 kcal/mol. Besides, the Tm in series [2] is 51.2 °C.

(Values after the array DNA melting data of Ke et al. (doi:10.1101/2024.01.08.574731).)
